# Several values for one entry are separate records, joined by “and”; a condition that tells them apart may be missing. Identical values can stand only once.
# Assays:
# Fibroblast = test: Multiplex assay against human fibroblast; format: toxicity, cell-based
# In short: (§1)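 Cells stained live at seeding with Hoechst33342, BioTracker Green Microtubule Cytoskeleton Dye, MitoTracker Red and Annexin V Alexa Fluor 680 were imaged on a CQ1 microscope at 37°C and 5% CO2 after compound addition. Their classification by CellPathfinder machine-learning gating ran from Hoechst high-intensity objects versus normal cells, to healthy, pyknosed or fragmented nuclei among normal cells, to mitotic or apoptotic among pyknosed cells. Tubulin, mitochondrial-mass and membrane-permeability phenotypes are per cents of healthy-nucleus cells.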
# U2OS = test: Multiplex assay against U2OS; format: toxicity, cell-based; conditions: human; in short: as §1
# [1] = 24 h, 1 µM, compound concentration 1 uM
# [2] = 24 h, 10 µM, compound concentration 10 uM
# [3] = 48 h, 1 µM, compound concentration 1 uM
# [4] = 48 h, 10 µM, compound concentration 10 uM
# [5] = 12 h, 1 µM, compound concentration 1 uM
# [6] = 12 h, 10 µM, compound concentration 10 uM
smiles,measurement,setting,value
CC(C)COc1ccc(CNC(=O)N(Cc2ccc(F)cc2)C2CCN(C)CC2)cc1 [PIMAVANSERIN],Total Cell Count,Fibroblast; [1],186 and 157
same,Population Apoptotic (%),Fibroblast; [2],83% and 69%
same,Population Fragmented Nuclei (%),Fibroblast; [2],13% and 27%
same,Population Healthy Nuclei (%),Fibroblast; [2],67% and 50%
same,Population Hoechst High Intensity Objects (%),Fibroblast; [2],4% and 8%
same,Population Membrane Permeable-Phenotype (%),Fibroblast; [2],0% and 3%
same,Population Mitochondria Different-Phenotype (%),Fibroblast; [2],41% and 38%
same,Population Mitotic Cells (%),Fibroblast; [2],16% and 30%
same,Population Normal (%),Fibroblast; [2],95% and 91%
same,Population Pyknosed Nuclei (%),Fibroblast; [2],18% and 21%
same,Population Tubulin-Different-Phenotype (%),Fibroblast; [2],92% and 96%
same,Total Cell Count,Fibroblast; [2],170 and 167
same,Population Apoptotic (%),Fibroblast; [3],88% and 52%
same,Population Fragmented Nuclei (%),Fibroblast; [3],27% and 44%
same,Population Healthy Nuclei (%),Fibroblast; [3],62% and 44%
same,Population Hoechst High Intensity Objects (%),Fibroblast; [3],3% and 5%
same,Population Membrane Permeable-Phenotype (%),Fibroblast; [3],1% and 4%
same,Population Mitochondria Different-Phenotype (%),Fibroblast; [3],3% and 12%
same,Population Normal (%),Fibroblast; [3],96% and 94%
same,Population Pyknosed Nuclei (%),Fibroblast; [3],9% and 10%
same,Population Tubulin-Different-Phenotype (%),Fibroblast; [3],45% and 64%
same,Total Cell Count,Fibroblast; [3],204 and 167
same,Population Apoptotic (%),Fibroblast; [4],92% and 75%
same,Population Fragmented Nuclei (%),Fibroblast; [4],15% and 30%
same,Population Healthy Nuclei (%),Fibroblast; [4],67% and 53%
same,Population Hoechst High Intensity Objects (%),Fibroblast; [4],12% and 6%
same,Population Membrane Permeable-Phenotype (%),Fibroblast; [4],0% and 3%
same,Population Mitochondria Different-Phenotype (%),Fibroblast; [4],44% and 41%
same,Population Normal (%),Fibroblast; [4],87% and 93%
same,Population Pyknosed Nuclei (%),Fibroblast; [4],17% and 16%
same,Population Tubulin-Different-Phenotype (%),Fibroblast; [4],91% and 92%
same,Total Cell Count,Fibroblast; [4],163 and 159
same,Population Apoptotic (%),U2OS; [5],84% and 100%
same,Population Fragmented Nuclei (%),U2OS; [5],23% and 11%
same,Population Healthy Nuclei (%),U2OS; [5],67% and 80%
same,Population Hoechst High Intensity Objects (%),U2OS; [5],2% and 0%
same,Population Membrane Permeable-Phenotype (%),U2OS; [5],6%
same,Population Mitochondria Different-Phenotype (%),U2OS; [5],3% and 4%
same,Population Mitotic Cells (%),U2OS; [5],16% and 0%
same,Population Normal (%),U2OS; [5],97% and 99%
same,Population Pyknosed Nuclei (%),U2OS; [5],9% and 7%
same,Population Tubulin-Different-Phenotype (%),U2OS; [5],5% and 6%
same,Total Cell Count,U2OS; [5],265 and 136
same,Population Apoptotic (%),U2OS; [6],67% and 71%
same,Population Fragmented Nuclei (%),U2OS; [6],23% and 18%
same,Population Healthy Nuclei (%),U2OS; [6],48% and 54%
same,Population Hoechst High Intensity Objects (%),U2OS; [6],5% and 4%
same,Population Membrane Permeable-Phenotype (%),U2OS; [6],48% and 26%
same,Population Mitochondria Different-Phenotype (%),U2OS; [6],73% and 70%
same,Population Mitotic Cells (%),U2OS; [6],32% and 28%
same,Population Normal (%),U2OS; [6],94% and 95%
same,Population Pyknosed Nuclei (%),U2OS; [6],27% and 26%
same,Population Tubulin-Different-Phenotype (%),U2OS; [6],77% and 52%
same,Total Cell Count,U2OS; [6],202 and 124
same,Population Apoptotic (%),U2OS; [1],92% and 78%
same,Population Fragmented Nuclei (%),U2OS; [1],22% and 11%
same,Population Healthy Nuclei (%),U2OS; [1],67% and 80%
same,Population Hoechst High Intensity Objects (%),U2OS; [1],2% and 1%
same,Population Membrane Permeable-Phenotype (%),U2OS; [1],10% and 11%
same,Population Mitochondria Different-Phenotype (%),U2OS; [1],4% and 8%
same,Population Mitotic Cells (%),U2OS; [1],7% and 21%
same,Population Normal (%),U2OS; [1],97% and 98%
same,Population Pyknosed Nuclei (%),U2OS; [1],9% and 8%
same,Population Tubulin-Different-Phenotype (%),U2OS; [1],6%
same,Total Cell Count,U2OS; [1],294 and 163
same,Population Apoptotic (%),U2OS; [2],88% and 79%
same,Population Fragmented Nuclei (%),U2OS; [2],28% and 16%
same,Population Healthy Nuclei (%),U2OS; [2],40% and 50%
same,Population Hoechst High Intensity Objects (%),U2OS; [2],10% and 3%
same,Population Membrane Permeable-Phenotype (%),U2OS; [2],32% and 30%
same,Population Mitochondria Different-Phenotype (%),U2OS; [2],67% and 75%
same,Population Mitotic Cells (%),U2OS; [2],11% and 20%
same,Population Normal (%),U2OS; [2],89% and 96%
same,Population Pyknosed Nuclei (%),U2OS; [2],31% and 33%
same,Population Tubulin-Different-Phenotype (%),U2OS; [2],49%
same,Total Cell Count,U2OS; [2],214 and 135
same,Population Apoptotic (%),U2OS; [3],87% and 92%
same,Population Fragmented Nuclei (%),U2OS; [3],19% and 12%
same,Population Healthy Nuclei (%),U2OS; [3],68% and 76%
same,Population Hoechst High Intensity Objects (%),U2OS; [3],2% and 1%
same,Population Membrane Permeable-Phenotype (%),U2OS; [3],6% and 5%
same,Population Mitochondria Different-Phenotype (%),U2OS; [3],5%
same,Population Mitotic Cells (%),U2OS; [3],12% and 7%
same,Population Normal (%),U2OS; [3],97% and 98%
same,Population Pyknosed Nuclei (%),U2OS; [3],12% and 11%
same,Population Tubulin-Different-Phenotype (%),U2OS; [3],4% and 2%
same,Total Cell Count,U2OS; [3],393 and 234
same,Population Apoptotic (%),U2OS; [4],98% and 95%
same,Population Fragmented Nuclei (%),U2OS; [4],38%
same,Population Healthy Nuclei (%),U2OS; [4],19% and 15%
same,Population Hoechst High Intensity Objects (%),U2OS; [4],13% and 8%
same,Population Membrane Permeable-Phenotype (%),U2OS; [4],40% and 66%
same,Population Mitochondria Different-Phenotype (%),U2OS; [4],56% and 80%
same,Population Mitotic Cells (%),U2OS; [4],1% and 4%
same,Population Normal (%),U2OS; [4],86% and 91%
same,Population Pyknosed Nuclei (%),U2OS; [4],42% and 45%
same,Population Tubulin-Different-Phenotype (%),U2OS; [4],54% and 71%
same,Total Cell Count,U2OS; [4],222 and 146

# From ChEMBL document CHEMBL5724801, “EUbOPEN Chemogenomics Library - Multiplex” (2024)
